ChEMBL document CHEMBL5230175, “The war on hTG2: warhead optimization in small molecule human tissue transglutaminase inhibitors” (RSC Med Chem, 2023)

How the values were obtained:
[1] = biological target: T1, Protein-glutamine gamma-glutamyltransferase (Homo sapiens) (UniProt P21980); experiment: Irreversible inhibition of human TG2 using Cbz-Glu-(gamma-p-nitrophenylester)Gly (AL5) as substrate assessed as substrate hydrolysis by measuring observed binding constant incubated for 20 mins by colorimetric assay
T1 sequence (whole entry): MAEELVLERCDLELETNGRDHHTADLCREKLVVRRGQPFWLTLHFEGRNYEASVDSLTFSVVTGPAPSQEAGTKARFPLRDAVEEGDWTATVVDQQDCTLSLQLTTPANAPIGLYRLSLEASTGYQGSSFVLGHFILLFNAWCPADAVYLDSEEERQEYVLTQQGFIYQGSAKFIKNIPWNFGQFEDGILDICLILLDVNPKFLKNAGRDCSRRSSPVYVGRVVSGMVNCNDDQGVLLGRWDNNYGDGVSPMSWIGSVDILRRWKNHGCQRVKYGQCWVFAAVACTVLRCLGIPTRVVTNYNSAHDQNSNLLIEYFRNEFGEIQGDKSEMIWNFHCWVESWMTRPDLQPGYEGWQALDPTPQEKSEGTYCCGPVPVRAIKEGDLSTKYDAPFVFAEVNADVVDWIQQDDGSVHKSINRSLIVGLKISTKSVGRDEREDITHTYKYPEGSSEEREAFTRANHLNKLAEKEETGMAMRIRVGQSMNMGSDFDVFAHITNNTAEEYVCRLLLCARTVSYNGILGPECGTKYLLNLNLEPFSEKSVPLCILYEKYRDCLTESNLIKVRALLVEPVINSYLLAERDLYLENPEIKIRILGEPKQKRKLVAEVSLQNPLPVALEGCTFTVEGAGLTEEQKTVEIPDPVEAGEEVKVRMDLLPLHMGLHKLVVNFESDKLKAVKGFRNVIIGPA

[2] = GSH reactivity in aqueous buffer assessed as GSH adduct formation by measuring corrected intrinsic second order rate constant (K2 corrected) by HPLC analysis; type: physicochemical
Procedure, shortened: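 GSH stock diluted to final 15 mM in aqueous buffer (pH 8.0 used, 7.4 too slow), reaction started with inhibitor at final 0.5 mM, 2% v/v DMSO. Incubated at 22 °C and aliquots taken over at least 5–6 half-lives. HPLC with UV 214/254 nm tracked adduct growth and inhibitor loss, fitted mono-exponentially to give pseudo-first-order kobs. kobs was divided by [thiol] and then by the thiolate fraction (pKa 8.7) to give kcorr2. Run in duplicate.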

[3] = biological target: T2, Coagulation factor XIII A chain (Homo sapiens) (UniProt P00488); experiment: Irreversible inhibition of human factor XIIIa using peptidic FRET-quenched probe A101 as substrate assessed as observed binding constant by fluorescence based assay
T2 sequence (whole entry): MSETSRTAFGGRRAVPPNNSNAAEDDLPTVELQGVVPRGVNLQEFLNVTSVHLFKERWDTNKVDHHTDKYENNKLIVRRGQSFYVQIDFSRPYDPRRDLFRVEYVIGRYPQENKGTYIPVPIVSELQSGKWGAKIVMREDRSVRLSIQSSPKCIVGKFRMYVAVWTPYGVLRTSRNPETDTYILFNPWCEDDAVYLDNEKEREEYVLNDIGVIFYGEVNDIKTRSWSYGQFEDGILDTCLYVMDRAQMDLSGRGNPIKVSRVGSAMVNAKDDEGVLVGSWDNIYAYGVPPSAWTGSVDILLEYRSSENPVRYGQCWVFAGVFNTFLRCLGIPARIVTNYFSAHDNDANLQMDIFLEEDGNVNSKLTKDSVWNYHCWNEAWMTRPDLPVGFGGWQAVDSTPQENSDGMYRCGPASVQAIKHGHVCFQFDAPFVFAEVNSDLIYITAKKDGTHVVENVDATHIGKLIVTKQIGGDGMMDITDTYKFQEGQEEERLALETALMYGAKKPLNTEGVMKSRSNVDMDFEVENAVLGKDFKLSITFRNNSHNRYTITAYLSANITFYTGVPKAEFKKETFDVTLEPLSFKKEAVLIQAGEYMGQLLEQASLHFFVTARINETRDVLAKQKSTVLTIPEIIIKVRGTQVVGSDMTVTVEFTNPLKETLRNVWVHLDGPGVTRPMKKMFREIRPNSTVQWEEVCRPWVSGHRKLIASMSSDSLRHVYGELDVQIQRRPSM

[4] = Metabolic stability in pooled cryopreserved human hepatocytes assessed as half-life at 1 uM measured upto 120 mins by LC-MS/MS analysis; type: ADME, cell-based, Hepatocyte
Procedure, shortened: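 Samples were taken at 0, 5, 15, 30, 60 and 120 min, acetonitrile-quenched with internal standard, and analysed by LC-MS/MS. Half-life came from exponential decay of the parent/IS ratio relative to T = 0.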

[5] = Metabolic stability in human whole blood assessed as half-life at 1 to 5 uM measured upto 120 mins by LC-MS/MS analysis; type: ADME, tissue-based; settings: dose 1-5 µM
Procedure, shortened: (§1)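 Pooled human whole blood (K3-EDTA) was spiked to 1 or 5 μM compound. Aliquots taken at 0, 15, 30, 60 and 120 min were quenched in acetonitrile with 0.1% formic acid and internal standard, then analysed by LC-MS/MS. Percent parent remaining is the peak-area ratio versus T = 0; half-life comes from an exponential decay fit.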

[6] = biological target: T3, Protein-glutamine gamma-glutamyltransferase K (Homo sapiens) (UniProt P22735); experiment: Irreversible inhibition of human TG1 using Cbz-Glu-(gamma-p-nitrophenylester)Gly (AL5) as substrate assessed as substrate hydrolysis by measuring observed binding constant incubated for 100 mins by colorimetric assay
T3 sequence (whole entry): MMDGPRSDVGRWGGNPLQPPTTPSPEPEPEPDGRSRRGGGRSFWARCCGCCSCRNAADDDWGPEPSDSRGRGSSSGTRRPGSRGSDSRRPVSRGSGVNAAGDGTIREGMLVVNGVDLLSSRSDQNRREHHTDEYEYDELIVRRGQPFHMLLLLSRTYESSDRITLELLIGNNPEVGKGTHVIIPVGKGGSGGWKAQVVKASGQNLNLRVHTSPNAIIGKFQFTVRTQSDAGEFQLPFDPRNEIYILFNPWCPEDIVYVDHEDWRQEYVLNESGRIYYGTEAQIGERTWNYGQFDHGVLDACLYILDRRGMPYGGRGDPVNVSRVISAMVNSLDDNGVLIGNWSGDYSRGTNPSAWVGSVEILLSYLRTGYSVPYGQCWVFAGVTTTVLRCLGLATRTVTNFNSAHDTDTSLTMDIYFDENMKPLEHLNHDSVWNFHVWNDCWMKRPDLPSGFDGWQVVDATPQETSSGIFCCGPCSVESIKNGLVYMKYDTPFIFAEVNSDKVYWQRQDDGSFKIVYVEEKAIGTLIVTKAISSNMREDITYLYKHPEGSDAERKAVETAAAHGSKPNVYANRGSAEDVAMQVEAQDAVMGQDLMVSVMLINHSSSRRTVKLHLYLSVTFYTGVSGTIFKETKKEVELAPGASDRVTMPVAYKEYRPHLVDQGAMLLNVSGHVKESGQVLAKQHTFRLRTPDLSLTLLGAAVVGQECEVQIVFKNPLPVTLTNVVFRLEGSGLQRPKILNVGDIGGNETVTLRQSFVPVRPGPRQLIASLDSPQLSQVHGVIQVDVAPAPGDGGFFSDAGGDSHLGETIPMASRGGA

[7] = Metabolic stability in human whole blood assessed as drug degradation measured upto 120 mins by LC-MS/ms analysis; type: ADME, tissue-based; settings: 2 h; procedure, shortened: as §1

K [1] [min⁻¹]	K [2]	K [3] [min⁻¹]	half-life at 1 µM [4] [h]	half-life at up to 5 µM [5] [h]	K [6] [min⁻¹]	Stability [7]	SMILES
0.537	1.48 10^-3/M/min	0.013	> 2	> 2	0.018	Stable	O=C(CCl)NCC(=O)N1CCN(C(=O)C23CC4CC(CC(C4)C2)C3)CC1
0.5	0.079 10^-3/M/min	0.051	> 2	> 2	0.023	Stable	C=CC(=O)NCC(=O)N1CCN(C(=O)C23CC4CC(CC(C4)C2)C3)CC1
